14 molecules from PubChem BioAssay can be followed below.

The source made the active and inactive calls. Cut-off read from the data, not from the text of the source, unless noted: active = inhibition above about 30%; inactive = the rest.

A short description of assay [1]: Her2 expression decrease, cell viability multiplex – SKBR3 breast tumor cells, AlphaScreen, ATP viability, primary screen (AID 461;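 active = Her2 level under about 52% in both replicate screens, with viability over 70% of control, limit read from the data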;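 for Her2 level: lower value means less Her2 protein in the cells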;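 for viability: percent of carrier control wells set as 100% viability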). The conditions noted are these: SKBR3 Her2 protein level, 18-24 h, measured here: SKBR3 viability, ATP luminescence, at 10 µM. In general terms: In Alpha technology, singlet oxygen from a donor bead excites a nearby acceptor bead.
Assay [2] deals with Receptor tyrosine-protein kinase erbB-2 (Homo sapiens) (UniProt P04626). The assay is described as above. The conditions noted are these: 18-24 h, at 10 µM, stronger effect = lower value.
Assay [3] is described as follows: reduced viability of SK-BR-3 breast cancer cells – cell-based, 24 h, human, pilot screen (AID 572;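 active = viability at or below 10% of carrier control in both of two separate runs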;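 note: compound exposure lasted between 18 and 24 h rather than exactly 24 h; 100% = carrier-treated control wells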). The conditions noted are these: SK-BR-3 viability, CellTiter-Glo luminescence, at 10 µM, stronger effect = lower value. In general terms: In ATP-based viability assays light output follows the ATP content of the culture.
Assay [4] in a line: HUVEC growth inhibition – cell-based, human, primary screen (AID 575;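 active = viability at or below 30% in both replicate assays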;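 note: 100% = median of untreated cell wells with 0.1% DMSO on each plate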). The conditions noted are these: HUVEC proliferation, CellTiter-Glo luminescence, 72 h; at 10 µM; stronger effect = lower value. In a few lines: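 Test system: primary human umbilical vein endothelial cells; medium: endothelial basal medium with 2% FBS plus growth supplements; dosing: 10 µM compound only; times: 72 h treatment at 37 °C; signal: CTG luminescence; read-out: % viability relative to median vehicle-well signal on each plate; control set: vehicle and MePR control wells; plate: 384-well, collagen-coated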

Assay [5] can be described thus: H69AR cell proliferation blockers – human, duplicate replicates, primary screen (AID 580;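 active = viability at or under a set limit in both replicates, limit being median viability minus 3 SD, cut at about 48% in these data, passing the limit was not always enough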;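 note: 100% = mean luminescence of untreated wells and 0% = no signal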). The following applies: H69AR lung tumor cells viability, ATP luminescence, 72 h; at 10 µM; stronger effect = lower value.
Assay [6] can be described thus: MRP1 drug-resistance reversers in H69AR cells – cell-based, doxorubicin co-treatment, pilot screen (AID 601;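 active = viability loss from added drug above about 55%, and viability with drug at most 40%, in both replicates, limit read from the data, passing the limit was not always enough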). The conditions noted are these: CellTiter-Glo, 72 h, at 10 µM; for differential viability (reversal): stronger effect = higher value.
Assay [7] is described as follows: yeast transport mutant growth inhibition pilot in 384-well plates, post-Golgi transport modulator project (AID 636; in the data active = inhibition above about 31%). The following applies: absorbance 615 nm, about 18 h, stronger effect = higher value.
The nature of assay [8]: growth suppression of yeast trafficking mutant, preliminary HTS, modulators of trafficking downstream of Golgi apparatus project, 1536-format plate, OD 615 nm (AID 637). The conditions noted are these: yeast transport mutant growth, absorbance 615 nm, 18 h; stronger effect = higher value.
[9] abbreviates: H69AR cells + 2 uM doxorubicin, measured here: viability with 2 uM doxorubicin, stronger effect = lower value.
Where [10] appears, read: H69AR cells, compound alone cytotoxicity.

Chain of Receptor tyrosine-protein kinase erbB-2 (Homo sapiens) (P04626 whole entry, looked up): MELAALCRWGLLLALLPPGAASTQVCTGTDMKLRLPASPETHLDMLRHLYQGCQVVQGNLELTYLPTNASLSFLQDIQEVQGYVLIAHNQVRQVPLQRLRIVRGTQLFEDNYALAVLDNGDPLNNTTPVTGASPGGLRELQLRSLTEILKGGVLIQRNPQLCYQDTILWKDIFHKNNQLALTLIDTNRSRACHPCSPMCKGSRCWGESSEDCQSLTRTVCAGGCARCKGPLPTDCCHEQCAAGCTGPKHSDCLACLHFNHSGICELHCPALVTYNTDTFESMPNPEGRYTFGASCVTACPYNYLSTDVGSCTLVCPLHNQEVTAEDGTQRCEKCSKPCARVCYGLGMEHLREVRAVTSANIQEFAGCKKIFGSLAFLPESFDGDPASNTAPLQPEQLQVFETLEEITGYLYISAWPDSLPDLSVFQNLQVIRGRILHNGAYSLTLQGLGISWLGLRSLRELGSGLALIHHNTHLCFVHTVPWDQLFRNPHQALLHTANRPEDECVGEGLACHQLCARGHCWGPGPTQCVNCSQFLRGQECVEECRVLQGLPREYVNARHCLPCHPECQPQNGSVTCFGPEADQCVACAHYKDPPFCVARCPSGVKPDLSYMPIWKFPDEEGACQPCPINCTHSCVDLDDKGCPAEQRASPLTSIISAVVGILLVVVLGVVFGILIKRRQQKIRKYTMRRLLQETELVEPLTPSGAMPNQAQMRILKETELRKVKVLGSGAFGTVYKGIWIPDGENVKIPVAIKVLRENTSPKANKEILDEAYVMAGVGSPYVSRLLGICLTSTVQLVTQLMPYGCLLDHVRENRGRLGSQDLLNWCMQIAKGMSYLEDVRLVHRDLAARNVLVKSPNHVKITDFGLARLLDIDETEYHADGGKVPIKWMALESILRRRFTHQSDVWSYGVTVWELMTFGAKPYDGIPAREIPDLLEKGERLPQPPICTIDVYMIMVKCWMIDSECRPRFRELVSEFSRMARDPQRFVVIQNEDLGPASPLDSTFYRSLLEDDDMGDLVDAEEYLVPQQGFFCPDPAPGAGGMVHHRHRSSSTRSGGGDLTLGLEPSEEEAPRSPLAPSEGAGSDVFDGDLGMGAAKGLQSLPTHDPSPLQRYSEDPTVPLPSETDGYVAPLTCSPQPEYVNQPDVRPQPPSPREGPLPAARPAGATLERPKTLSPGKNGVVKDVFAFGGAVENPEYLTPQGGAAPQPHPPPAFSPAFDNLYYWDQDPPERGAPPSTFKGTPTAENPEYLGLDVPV

Regarding `O=C(COc1ccc(Cl)cc1)Nc1nc(-c2cccs2)cs1`, the viability (in general, a read-out of living cells in per cent, often relative to untreated cells) was 96% in assay [1]; 96% (inactive) in assay [3]; 79.9% (inactive) in assay [4]; 77.5% (inactive) in assay [5]; 84.6% in assay [6] (setting [9]); 77.5% in assay [6] (setting [10]). Further, in assay [2], the Her2 level was 74.5% (inactive). Further, the differential viability (reversal) in assay [6] (H69AR cells + 2 uM doxorubicin) is -7.15% (inactive). Further, the inhibition (commonly the drop in the measured response relative to a control, in per cent) in assay [7] is 3.55% (inactive); in assay [8], 0.18% (inactive).
With `N#CC1=C(N)OC(c2ccccc2)=C(C#N)C1c1ccc2c(c1)OCO2` (stereo not given), the viability was 95% in assay [1]; 95% (inactive) in assay [3]; 85.5% (inactive) in assay [4]; 93.8% (inactive) in assay [5]; 80.6% in assay [6] (setting [9]); 93.8% in assay [6] (setting [10]). Besides, the Her2 level in assay [2] was 108% (inactive). Further, the differential viability (reversal) in assay [6] (H69AR cells + 2 uM doxorubicin) was 13.3% (inactive). Further, the figures for the inhibition in assay [7] and in assay [8] were -0.13% (inactive) and 100% (active), respectively.
Turning to `CC(=O)NC(Cc1ccccc1)C(=O)NC1CCN(C(=O)c2cnccn2)CC1` (stereo not given), the viability was 122% in assay [1]; 122% (inactive) in assay [3]; 104% (inactive) in assay [4]; 96.2% (inactive) in assay [5]; 95% in assay [6] (setting [9]); 96.2% in assay [6] (setting [10]). The Her2 level in assay [2] was 88% (inactive). Also, the differential viability (reversal) in assay [6] (H69AR cells + 2 uM doxorubicin) is 1.21% (inactive). Moreover, the inhibition in assay [7] was -4.86% (inactive); in assay [8], 8.52% (inactive).
`CCOC(=O)c1cnn(-c2cc(C)nc3c(-c4ccccc4)c(C)nn23)c1N`: the viability in assay [1] is 120%; in assay [3], 120% (inactive); in assay [4], 84.2% (inactive); in assay [5] it was 89.4% (inactive); in assay [6] (setting [9]) it was 73.7%; in assay [6] (setting [10]), 89.4%. The Her2 level in assay [2] was 89% (inactive). Besides, the differential viability (reversal) in assay [6] (H69AR cells + 2 uM doxorubicin) was 15.7% (inactive). Besides, the inhibition is -3.77% (inactive) in assay [7] and -5.56% (inactive) in assay [8].
Take `OC(CN1CCN(c2ccccn2)CC1)Cn1c2ccccc2c2ccccc21` (stereo not given): the viability in assay [1] was 100%; in assay [3] it was 100% (inactive); in assay [4], 67.2% (inactive); in assay [5], 82.1% (inactive); in assay [6] (setting [9]), 92.4%; in assay [6] (setting [10]), 82.1%. The Her2 level in assay [2] is 114% (inactive). The differential viability (reversal) in assay [6] (H69AR cells + 2 uM doxorubicin) is -10.4% (inactive). Moreover, the figures for the inhibition in assay [7] and in assay [8] were -0.65% (inactive) and 6.5% (inactive), respectively.
As to `CNC(=O)c1c(O)c2cccc3c2n(c1=O)CC3`, the viability in assay [1] was 83.5%; in assay [3], 83.5% (inactive); in assay [4] it was 101% (inactive); in assay [5] it was 89.5% (inactive); in assay [6] (setting [9]), 95.5%; in assay [6] (setting [10]), 89.5%. Besides, in assay [2], the Her2 level is 86% (inactive). Besides, the differential viability (reversal) in assay [6] (H69AR cells + 2 uM doxorubicin) is -5.95% (inactive). Moreover, the inhibition in assay [7] is -0.13% (inactive); in assay [8], -4.52% (inactive).
In the case of `CC(C)(C)C(=O)CCN1C(=O)C2(OCCO2)c2ccccc21`, the viability in assay [1] is 104%; in assay [3], 104% (inactive); in assay [4], 83.9% (inactive); in assay [5], 103% (inactive); in assay [6] (setting [9]), 94.1%; in assay [6] (setting [10]), 103%. For the same molecule, the Her2 level in assay [2] was 106% (inactive). The differential viability (reversal) in assay [6] (H69AR cells + 2 uM doxorubicin) was 9.06% (inactive). In addition, the inhibition is -1.82% (inactive) in assay [7] and -2.3% (inactive) in assay [8].
With `O=C1CS/C(=N\C(=O)N2c3ccccc3Sc3ccccc32)N1`, the viability was 102% in assay [1]; 102% (inactive) in assay [3]; 94% (inactive) in assay [4]; 105% (inactive) in assay [5]; 90.2% in assay [6] (setting [9]); 105% in assay [6] (setting [10]). The Her2 level in assay [2] was 98.5% (inactive). In addition, the differential viability (reversal) in assay [6] (H69AR cells + 2 uM doxorubicin) is 14.4% (inactive). Also, the inhibition in assay [7] was -7.07% (inactive); in assay [8], 1.29% (inactive).
With `COc1ccccc1Nc1ncnc2c1cnn2-c1cccc(C)c1`, the viability in assay [1] was 94.5%; in assay [3] it was 94.5% (inactive); in assay [4] it was 87.7% (inactive); in assay [5] it was 95.4% (inactive); in assay [6] (setting [9]), 84.5%; in assay [6] (setting [10]) it was 95.4%. In assay [2], the Her2 level was 88.5% (inactive). The differential viability (reversal) in assay [6] (H69AR cells + 2 uM doxorubicin) was 10.9% (inactive). In addition, the inhibition was -5.33% (inactive) in assay [7] and -8.71% (inactive) in assay [8].
On to `Cc1c(C(=O)OCC(C)(C)CN(C)C)oc2ccccc12`, for which the viability was 122% in assay [1]; 122% (inactive) in assay [3]; 101% (inactive) in assay [4]; 92.4% (inactive) in assay [5]; 84.3% in assay [6] (setting [9]); 92.4% in assay [6] (setting [10]). Moreover, in assay [2], the Her2 level was 95% (inactive). Moreover, the differential viability (reversal) in assay [6] (H69AR cells + 2 uM doxorubicin) is 8.07% (inactive). Besides, the inhibition in assay [7] was -6.8% (inactive); in assay [8], -4.6% (inactive).
`COc1ccc(OC)c(NC(=O)CS(=O)(=O)Cc2nc(-c3ccccc3C)oc2C)c1`: the viability is 97.5% in assay [1]; 97.5% (inactive) in assay [3]; 66.1% (inactive) in assay [4]; 94.4% (inactive) in assay [5]; 96.6% in assay [6] (setting [9]); 94.4% in assay [6] (setting [10]). The Her2 level in assay [2] is 97.5% (inactive). In assay [6] (H69AR cells + 2 uM doxorubicin), the differential viability (reversal) is -2.23% (inactive). Also, the inhibition was -2.8% (inactive) in assay [7] and 6.83% (inactive) in assay [8].
Take `Cc1ccccc1CN1CCN(CC(=O)NCc2ccccc2)C1=O`: the viability was 113% in assay [1]; 113% (inactive) in assay [3]; 97.9% (inactive) in assay [4]; 89.9% (inactive) in assay [5]; 83% in assay [6] (setting [9]); 89.9% in assay [6] (setting [10]). Further, in assay [2], the Her2 level is 117% (inactive). The differential viability (reversal) in assay [6] (H69AR cells + 2 uM doxorubicin) is 6.96% (inactive). Also, the inhibition in assay [7] was -5.32% (inactive); in assay [8], 2.79% (inactive).
`CC1CN(c2nc3ccccn3c(=O)c2/C=C(\C#N)S(=O)(=O)c2ccccc2)CC(C)O1` (stereo not given): the viability in assay [1] was 93.5%; in assay [3], 93.5% (inactive); in assay [4], 96.3% (inactive); in assay [5], 90% (inactive); in assay [6] (setting [9]) it was 31%; in assay [6] (setting [10]) it was 90%. For the same molecule, the Her2 level in assay [2] is 106% (inactive). In addition, in assay [6] (H69AR cells + 2 uM doxorubicin), the differential viability (reversal) was 59% (active). Besides, the figures for the inhibition in assay [7] and in assay [8] were -0.53% (inactive) and -14.4% (inactive), respectively.
Take `O=C(C1CCC1)N1CCc2cc(S(=O)(=O)Nc3ccc4c(c3)OCO4)ccc21`: the viability in assay [1] was 85.5%; in assay [3] it was 85.5% (inactive); in assay [4], 70.1% (inactive); in assay [5], 91.6% (inactive); in assay [6] (setting [9]) it was 73.8%; in assay [6] (setting [10]), 91.6%. In addition, the Her2 level in assay [2] was 76% (inactive). Besides, the differential viability (reversal) in assay [6] (H69AR cells + 2 uM doxorubicin) was 17.8% (inactive). Also, the values for the inhibition in assay [7] and in assay [8] were -6.27% (inactive) and -5.08% (inactive), respectively.
